Data set [1] in a line: folding enthalpy; higher = less favourable; fluorescence melt of hairpins on a sequencing array, two-state fit. As to conditions: sodium 0.088 M. An outline of the steps: (§1)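 On a sequenced MiSeq flow cell, library hairpins with annealed Cy3 and quencher oligos were imaged for Cy3 fluorescence in 2.5 °C steps up to 60 °C, in 50 mM Na-HEPES pH 8.0, 25 mM NaCl. Normalisation used pre-quench Cy3 and control constructs. Bootstrapped two-state fits gave melting temperature and folding enthalpy, combined by inverse variance across four replicates and with fitted temperatures raised by 9.35 °C to match UV melts.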

Data set [2] can be described thus: melting temperature; fluorescence melt of hairpins on a sequencing array, two-state fit, raised by 9.35 °C to match UV melts. Particulars: sodium 0.088 M. An outline of the steps: as §1

On to GATCTCACTCGAGATC ((((((....)))))), for which, in data set [1], the folding enthalpy was -50.8 kcal/mol. In addition, in data set [2], the Tm came to 52.1 °C.
For GATCTCACTTGAGATC ((((((....)))))), in that order: -39 kcal/mol and 54.1 °C.
In the case of GATCTCAGAGGAGATC ((((((....)))))), in data set [1], the folding enthalpy was -32.9 kcal/mol. Also, the Tm in data set [2] stood at 50.8 °C.
Turning to GATCTCAGATGAGATC ((((((....)))))), the folding enthalpy in data set [1] is -36.3 kcal/mol. Also, the Tm in data set [2] worked out at 52.5 °C.
For GATCTCAGTGAGATC ((((((...)))))), in that order: -31.9 kcal/mol and 53.1 °C.
For GATCTCAGTTGAGATC ((((((....)))))) the same measures were -34.5 kcal/mol and 54.2 °C.
In the case of GATCTCATAGAGATC ((((((...)))))), the folding enthalpy in data set [1] was -38.3 kcal/mol. The Tm in data set [2] was determined as 55.2 °C.
For GATCTCATCGGAGATC ((((((....)))))), in that order: -36.1 kcal/mol and 52.8 °C.
For GATCTCATGGGAGATC ((((((....)))))), in that order: -37 kcal/mol and 54 °C.
Take GATCTCATTAGAGATC ((((((....)))))): the folding enthalpy in data set [1] is -35 kcal/mol. For the same sequence, the Tm in data set [2] worked out at 57.1 °C.
As for GATCTCCAAAGAGATC ((((((....)))))), the folding enthalpy in data set [1] is -35.6 kcal/mol. In addition, the Tm in data set [2] came to 52.5 °C.
For GATCTCCACAGAGATC ((((((....)))))), in that order: -32.4 kcal/mol and 55.7 °C.
With GATCTCCACGAGATC ((((((...)))))), the folding enthalpy in data set [1] was -42 kcal/mol. Also, in data set [2], the Tm worked out at 53.6 °C.
For the sequence GATCTCCATCGAGATC ((((((....)))))), in data set [1], the folding enthalpy is -34.4 kcal/mol. The Tm in data set [2] was found to be 50.7 °C.
For GATCTCCATGAGATC ((((((...)))))), in that order: -42.1 kcal/mol and 53.3 °C.
For GATCTCCCATGAGATC ((((((....)))))) the same measures were -34.4 kcal/mol and 51.6 °C.
For GATCTCCCCCGAGATC ((((((....)))))) the same measures were -36 kcal/mol and 51.5 °C.
With GATCTCCCGAGAGATC ((((((....)))))), in data set [1], the folding enthalpy is -38.6 kcal/mol. Further, the Tm in data set [2] turned out to be 52.7 °C.
Turning to GATCTCCCTGAGATC ((((((...)))))), in data set [1], the folding enthalpy was -34.7 kcal/mol. In data set [2], the Tm stood at 55.3 °C.
For GATCTCCGAAAGGAAATC (((.(((....))).))) the same measures were -25.1 kcal/mol and 34.2 °C.
For GATCTCCGAAGAGATC ((((((....)))))) the same measures were -40.6 kcal/mol and 54 °C.
Regarding GATCTCCGAGAGATC ((((((...)))))), the folding enthalpy in data set [1] was -35.2 kcal/mol. Moreover, the Tm in data set [2] turned out to be 51 °C.
For GATCTCCTAAGAGATC ((((((....)))))) the same measures were -42.6 kcal/mol and 53.6 °C.
For GATCTCCTAGAGATC ((((((...)))))) the same measures were -35.1 kcal/mol and 53 °C.
For the sequence GATCTCCTCTGAGATC ((((((....)))))), the folding enthalpy in data set [1] was -31.3 kcal/mol. Also, the Tm in data set [2] turned out to be 51.8 °C.
For GATCTCGAACGAGATC ((((((....)))))), in that order: -40.8 kcal/mol and 60.2 °C.
For GATCTCGAATGAGATC ((((((....)))))) the same measures were -39.5 kcal/mol and 57.5 °C.
On to GATCTCGATAGAGATC ((((((....)))))), for which the folding enthalpy in data set [1] was -36 kcal/mol. For the same sequence, the Tm in data set [2] worked out at 66.8 °C.
For GATCTCGCAGGAGATC ((((((....)))))), the folding enthalpy in data set [1] was -50.6 kcal/mol. Moreover, the Tm in data set [2] came to 57.5 °C.
For GATCTCGCCGGAGATC ((((((....)))))), in that order: -35.5 kcal/mol and 54.4 °C.
Turning to GATCTCGCGAGAGATC ((((((....)))))), in data set [1], the folding enthalpy was -42.1 kcal/mol. Also, the Tm in data set [2] is 64.2 °C.
For the sequence GATCTCGGAAACGGGATC ((((.((....)).)))), the folding enthalpy in data set [1] was -35 kcal/mol. In addition, the Tm in data set [2] is 51.3 °C.
In the case of GATCTCGGCGGAGATC ((((((....)))))), in data set [1], the folding enthalpy is -48.8 kcal/mol. Moreover, the Tm in data set [2] was 55.4 °C.
For GATCTCGGGTGAGATC ((((((....)))))), in that order: -30 kcal/mol and 52.2 °C.
With GATCTCGTTGAGATC ((((((...)))))), the folding enthalpy in data set [1] was -37.8 kcal/mol. Also, the Tm in data set [2] amounted to 54.9 °C.
Regarding GATCTCTACCGAGATC ((((((....)))))), in data set [1], the folding enthalpy is -37.1 kcal/mol. For the same sequence, in data set [2], the Tm was 51.7 °C.
For GATCTCTAGGGAGATC ((((((....)))))), in that order: -39.7 kcal/mol and 53.1 °C.
For GATCTCTATGAGATC ((((((...)))))) the same measures were -31.3 kcal/mol and 54.6 °C.
